MEKK2 WT-MEK5 – raises or lowers MEK5 binding to wildtype human MEKK2 PB1 domain | 290,000 tested, 1.1% active | AID 1531 | Q9Y2U5 | bead flow cytometry, Alexa488-MEK5 binding to MEKK2 WT; actives lie on both sides | binding response (% of control), % at 10 µM; in the data active = binding response below about 67% or above about 130%
MEKK3 PB1 HTS – raises or lowers MEK5 binding to the human MEKK3 PB1 domain | 290,000 tested, 1.4% active | bead-based flow cytometry, Alexa488-MEK5 binding to MEKK3; actives lie on both sides; 0 = blocked by unlabeled MEK5, 100 = vehicle | Q99759 | binding response (% of control), % at 10 µM;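 active = binding response more than 3 SD above or below the average of its plate-row segment, actives on both sides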;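 also: Alexa488 bead fluorescence after subtracting the streptavidin-only scavenger bead signal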
Target sequence (Q99759 whole entry, looked up, the tested form may be a part): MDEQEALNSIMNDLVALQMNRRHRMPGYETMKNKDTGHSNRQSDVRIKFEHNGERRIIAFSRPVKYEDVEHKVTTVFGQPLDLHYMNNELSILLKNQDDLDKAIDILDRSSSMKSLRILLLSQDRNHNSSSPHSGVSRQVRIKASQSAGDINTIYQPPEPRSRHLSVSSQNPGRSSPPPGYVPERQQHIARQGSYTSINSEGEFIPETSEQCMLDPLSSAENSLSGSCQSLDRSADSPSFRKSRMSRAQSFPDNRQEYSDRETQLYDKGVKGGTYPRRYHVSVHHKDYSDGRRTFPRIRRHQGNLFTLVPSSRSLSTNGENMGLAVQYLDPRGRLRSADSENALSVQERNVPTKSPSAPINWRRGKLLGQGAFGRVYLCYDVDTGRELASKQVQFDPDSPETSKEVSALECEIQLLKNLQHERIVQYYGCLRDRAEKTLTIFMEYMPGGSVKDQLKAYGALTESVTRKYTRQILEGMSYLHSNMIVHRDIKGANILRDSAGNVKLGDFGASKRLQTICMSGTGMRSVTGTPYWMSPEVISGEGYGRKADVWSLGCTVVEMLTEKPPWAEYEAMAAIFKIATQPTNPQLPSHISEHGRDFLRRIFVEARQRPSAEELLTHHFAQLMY
MEKK2 mut-MEK5 – signal of MEK5 binding to mutant human MEKK2 PB1 domain; bead flow cytometry, Alexa488-MEK5 binding to MEKK2 mutant; percent response, % at 10 µM; 290,000 tested, 0.35% active; in the data active = percent response above about 24%, passing the limit was not always enough
Arrestin-AP2 inh – human beta-arrestin and AP2 interaction inhibition. FITC-arrestin peptide / GST-AP2 beads, flow cytometry; AP2 beta2 appendage carries R879A mutation. inhibition, % at 10 µM. 340,000 tested, 0.31% active. AID 504490;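 active = inhibition above a set limit, near 3 SD of compounds lacking own fluorescence, cut at about 54% in these data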;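 also: plate controls were DMSO wells for no effect and 5 µM unlabelled arrestin peptide for full effect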
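Material – GST-tagged AP2 beta2-adaptin appendage (R879A) on 4 µm glutathione beads · Probe or stimulus – fluorescein-tagged arrestin peptide at 50 nM final · Timing – 12 min plus 1 h, RT · Detection – bead flow cytometry, FITC channel · Read-out basis – inhibition as reduced fluorescein signal on beads, percent · Medium – PBS plus Tween 20 (0.05%) and BSA (0.1%)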
MEKK2wt confirm – raises or lowers MEK5 binding to wildtype human MEKK2, retest; 5,900 tested, 2.4% active; shares compounds with MEKK3 PB1 HTS; bead flow cytometry, Alexa488-MEK5 binding to MEKK2 WT; actives lie on both sides; binding response (% of control), % at 10 µM; AID 1892; in the data active = binding response below about 16% or above about 210%; inactive = in between
MEKK2mut confirm – signal of MEK5 binding to mutant human MEKK2, retest. shares compounds with MEKK3 PB1 HTS. bead flow cytometry, Alexa488-MEK5 binding to MEKK2 mutant. percent response, % at 10 µM. 5,900 tested, 2% active. AID 1893; in the data active = percent response mostly above about 71%, no sharp cut-off; inactive = mostly below about 38%;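 also: higher means compound restores mutant binding toward wildtype level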
MEKK3-MEK5 inh – confirmation of inhibitors of MEK5 binding to human MEKK3; shares compounds with MEKK3 PB1 HTS; bead flow cytometry, Alexa488-MEK5 binding to MEKK3; active compounds read low; binding response (% of control), % at 10 µM; 5,900 tested, 1.8% active;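 active = binding response below 72% of control, or above a set upper limit, though filed actives all read lower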;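 also: 100% = DMSO only wells and 0% = binding blocked by excess unlabeled MEK5; lower values mean stronger disruption of MEK5 binding to MEKK3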
Numbers without * were called inactive; nt = not tested or not shown; [ ] = another dose, or the depositor's remark. Shown are actives, neighbours in structure and some others; about 2.3% of the full set was active somewhere.

SMILES | MEKK2 WT-MEK5 | MEKK3 PB1 HTS | MEKK2 mut-MEK5 | Arrestin-AP2 inh | MEKK2wt confirm | MEKK2mut confirm | MEKK3-MEK5 inh
CC(=O)Nc1nnc(SCC(=O)N2CCN(Cc3ccccc3)CC2)s1 | 105 | 75*[inhibitor] | 3 | -12 | 103 | -1 | 103
COc1ccc(C(=O)N2CCCC(N3CCN(c4ccccc4F)CC3)C2)c(OC)n1 (configuration not stated) | 98 | 100 | -7 | 14 | nt | nt | nt
O=C(NCCSc1ccccc1)c1ccccc1Cl | 110 | 156* | 1 | 9 | 102 | -2 | 104
Cc1ccc(-c2nnn(CC(=O)NC3CCN(Cc4ccccc4)CC3)n2)cc1 | 111 | 71*[inhibitor] | 1 | 11 | 110 | 0 | 105
COc1ccc(C)cc1NC(=O)C(NC(=O)c1cc(OC)c(OC)c(OC)c1)C(C)C (configuration not stated) | 94 | 95 | -3 | -30 | nt | nt | nt
COc1cc(S(=O)(=O)n2cnc(C)c2)ccc1Cl | 85 | 99 | -9 | 24 | nt | nt | nt
O=C(CCC(=O)c1ccc(F)cc1)OCc1nnc(-c2ccc([N+](=O)[O-])cc2)o1 | nt | nt | nt | -8 | nt | nt | nt
COc1ccc(C(c2nnnn2C2CCCCC2)N2CCN(c3ccc(OC)cc3)CC2)cc1 (configuration not stated) | 101 | 101 | -3 | 5 | nt | nt | nt
O=C(O)CCC(=O)NCCc1cccc(Cl)c1 | 109 | 116 | 0 | 1 | nt | nt | nt
CSc1nnc2ccc(-c3ccccn3)nn12 | 76 | 64*[inhibitor] | -19 | 8 | 101 | 0 | 101
O=C(NC(c1ccccc1)c1ccccc1)c1cccc(S(=O)(=O)NCc2ccccc2)c1 | 106 | 101 | -2 | 12 | nt | nt | nt
CC(C)c1ccc(C2C3CSCC=C3C(C#N)=C(N)C2(C#N)C#N)cc1 (configuration not stated) | 1.0*[inhibitor] | 1.0*[inhibitor] | -21 | nt | 88 | -2 | 98
Cn1nnnc1SCC(=O)Nc1ccccc1Cc1ccccc1 | 3.0*[inhibitor] | 3.0*[inhibitor] | -24 | 5 | 100 | -2 | 102
COc1cc(CNCCc2ccccc2)cc(Cl)c1OCc1ccccc1 | 192* | 101 | 37 | 5 | 202 | 73* | 112
C(=C\c1ccccc1)/CN1CCN(C(c2ccccc2)c2ccccc2)CC1 | 165* | 109 | 14 | -3 | 162 | 24 | 103
COc1ccccc1CCn1cnc2c3cc(C)ccc3n(C)c2c1=O | 2.0*[inhibitor] | 2.0*[inhibitor] | -16 | 35 | 104 | 3 | 103
Cc1ccc(O)c(N=Nc2nccs2)c1 | nt | nt | nt | -4 | nt | nt | nt
CC(C)(C)C(=O)Nc1ccc(NC(=O)C(C)(C)C)cc1 | 48 | 48*[inhibitor] | -31 | -12 | 87 | -12 | 78
COCCN1C(=O)/C(=C/c2ccc(N3CCCC3)cc2)SC1=S | 59*[inhibitor] | 87 | -22 | -17 | 50 | -32 | 88
O=S(=O)(c1ccc(Cl)cc1)N1CCc2ccccc21 | 66 | 102 | 46* | -4 | 104 | 3 | 103
NC(=O)NC(=O)COC(=O)CCSc1ccccc1 | 99 | 96 | -3 | -5 | nt | nt | nt
Cn1c(SCC(=O)N2CCN(S(=O)(=O)c3ccc(Cl)cc3)CC2)nc2ccccc21 | 129 | 133* | 8 | -11 | 102 | 6 | 103
N#Cc1nc(-c2ccc(Cl)cc2)oc1NCC1CCCO1 (configuration not stated) | 100 | 99 | -1 | 24 | nt | nt | nt
CCOc1ncccc1C(=O)N=C1SCCN1C(=O)c1cccnc1OCC | 140 | 158* | 7 | 36 | 103 | 0 | 108
Cc1ccc2c(c1)c1c(n2CC(O)CNC2CCCCC2)CCCC1 (configuration not stated) | 154* | 108 | 21 | 3 | 133 | 17 | 99
SMILES | MEKK2 WT-MEK5 | MEKK3 PB1 HTS | MEKK2 mut-MEK5 | Arrestin-AP2 inh | MEKK2wt confirm | MEKK2mut confirm | MEKK3-MEK5 inh
N#CCc1ccc(OC(=O)c2cccnc2Cl)cc1 | nt | nt | nt | -7 | nt | nt | nt
Cc1cc(SCc2ccccc2)nc(=O)[nH]1 | 2.0*[inhibitor] | 2.0*[inhibitor] | -17 | 13 | 94 | -1 | 91
Cc1cccc2cc(CN(Cc3ccccc3)C(=O)N(C)C)c(=O)[nH]c12 | 126 | 127* | 6 | 7 | 96 | -8 | 96
COc1ccccc1OCCC(=O)OCC(=O)Nc1ccc(Br)cc1 | 108 | 134* | 1 | 4 | 102 | 2 | 103
COc1ccc(C2CC(Cn3cc(C#N)c(=O)n(C)c3=O)ON2C)cc1 (configuration not stated) | 94 | 101 | -5 | 2 | nt | nt | nt
Cc1c(NC(=O)CN2C(=O)NC(C)(c3ccccc3)C2=O)c(=O)n(-c2ccccc2)n1C (configuration not stated) | 103 | 140* | 0 | 6 | 105 | 0 | 99
Cc1ccc(C(=O)N/C(=C\c2ccc(-c3ccc(Br)cc3)o2)C(=O)NCCCN(C)C)cc1 | 187* | 106 | 37 | -3 | 181 | 38 | 104
CCCC(C)NC(=O)Cc1ccc(Br)cc1 (configuration not stated) | 108 | 140* | 0 | 1 | 102 | 2 | 99
CN(CC(=O)NCCc1ccc(F)cc1)Cc1cccc(Cl)c1 | 6.0*[inhibitor] | 5.0*[inhibitor] | -28 | -11 | 108 | 9 | 108
O=C(NCCC(=O)N1CCCC1)c1ccccc1Cl | 107 | 107 | 4 | -6 | nt | nt | nt
Cc1cc2cc(CNC(=O)NC3CCCCC3)ccc2[nH]1 | nt | 62*[inhibitor] | 51* | 10 | 70 | 3 | 65*
CC(=O)c1ccc(NS(=O)(=O)c2ccc(N)cc2)cc1 | 118 | 135* | 1 | 37 | 101 | 12 | 104
NC(=O)CC(NC(=O)c1cccc(Br)c1)c1ccc(N2CCC(N3CCCC3)CC2)c([N+](=O)[O-])c1 (configuration not stated) | 153* | 110 | 21 | -2 | 125 | 9 | 100
CCOC(=O)C1CCN(C(=O)c2ccccc2NC(=O)c2ccc(Br)cc2)CC1 | 106 | 102 | -1 | 3 | nt | nt | nt
COc1ccccc1N(CC(=O)NCC1CCCO1)C(=O)CNS(=O)(=O)c1ccccc1 (configuration not stated) | 116 | 135* | 27 | -3 | 112 | 19 | 110
Cc1cccc2cc(/C=N/Nc3ccc(C(=O)O)cc3)c(Cl)nc12 | 67 | 66*[inhibitor] | -37 | -1 | 74 | -13 | 79
CC(C)NC(=O)N(C)C[C@H]1Oc2ccc(NC(=O)Cc3ccccc3)cc2C(=O)N([C@H](C)CO)C[C@@H]1C | nt | nt | nt | -3 | nt | nt | nt

Source: PubChem BioAssay
